Measured values published in ChEMBL document CHEMBL4513216, “Probing the Open Global Health Chemical Diversity Library for Multistage-Active Starting Points for Next-Generation Antimalarials” (ACS Infect Dis, 2020).

Experiment: Toxicity liver stage against HepG2, at 10uM
Format: cell-based
Design: test concentration 10 uM, cell line HepG2-A16-CD81EGFP
Details: human, HepG2-A16-CD81EGFP cells; read-out: INHIBITION
Method in brief: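 Uninfected HepG2-A16-CD81EGFP cells, 3 × 10^3 per well, 1536-well, plated on prespotted compound at 10 μM final, parasite-free screening media added to match infected plates; puromycin 10 μM positive, DMSO 0.5% negative; run in parallel with 48 h PbLuc assay at 37 °C, 5% CO2; viability by CellTiter-Glo luminescence, normalized to controls.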

Row | Structure (SMILES) | cytotoxicity at 10 µM
1 | CCCS(=O)(=O)N1CCN(Cc2ccco2)CC1 | 4.28%
2 | Cc1ccc(-c2c[nH]c([C@@H]3COCCN3Cc3cccnc3)n2)cc1 | 0.283%
3 | O=C1Nc2ccccc2/C1=C1\CCCCCN1 | 13.6%
4 | CSCCC(Nc1nc(C)cc(C)n1)C(=O)NC(C)(C)CO (stereo not given) | -5.15%
5 | CNCc1ccc(Oc2cncc(C)n2)cc1 | 7.1%
6 | c1cc(CN2CCc3c(CN4CCCC4)n[nH]c3C2)ccn1 | -10.5%
7 | Cc1ncnc2c1CCN(C(=O)c1cccnc1)CC2 | 8.36%
8 | CN1CCN(C(=O)c2cc(-c3cnc(N4CCCC4)nc3)cn2C)CC1 | -1.43%
9 | CC(C)NC(=O)N1CCN(C(=O)NC(C)C)CC2(CNC(=O)C2)C1 | 3.3%
10 | CN(C)CC(=O)N1CCOCC2(C1)CN(c1ccccc1)C(=O)CO2 (stereo not given) | 0.00964%
11 | COC[C@H]1CCC[C@]12CN(C(=O)NCc1ccccc1)CCO2 | -11.6%
12 | Cc1nn(Cc2ccc(C(=O)NCCCN3CCCC3=O)o2)c(C)c1Cl | -10.2%
13 | COc1ccc(C)cc1Nc1nc2c(C)nn(C)c2c(=O)n1C | 3.96%
14 | COCc1nc(N(C)C)ncc1C(=O)NC(C)C | 12.8%
15 | Cc1noc(C)c1-c1cc(CCC2CN(CCC(N)=O)CCO2)ncn1 (stereo not given) | 6.11%
16 | CCC(=O)N1CCCCC1c1nc(O)c2c(n1)CN(C(C)=O)CC2 (stereo not given) | 0.525%
17 | Cc1ccnn1CCC(=O)N1CCCC2(C1)NC(=O)c1ccccc1O2 (stereo not given) | -0.776%
18 | Cc1nn(C)cc1NC(=O)CN1CCC(Oc2cnccn2)CC1 | -4.19%
19 | CNc1cc(C)nc(C2CCN(CCO)CC2)n1 | 1.56%
20 | CC(=O)N1CCC(c2nn(C)c3nccnc23)C1 (stereo not given) | -21.1%
21 | CN(C)C(=O)CCc1cncc(C2CCCN2Cc2ccccn2)n1 (stereo not given) | -3.94%
22 | OCCN(CCO)Cc1ccc(Br)c2cccnc12 | 0.14%

Row | Structure (SMILES) | cytotoxicity at 10 µM
23 | CC(C)(C)NC(=O)CNc1ncccn1 | -5.09%
24 | c1csc(-c2noc(CCCNC3CCc4ncnn4C3)n2)c1 (stereo not given) | -1.36%
25 | CNC(=O)Cc1noc(-c2cc3c(s2)CCC(C)(C)C3)n1 | 3.57%
26 | N#CCCN(CC1CCOC1)S(=O)(=O)c1c(F)cccc1Cl (stereo not given) | -2.58%
27 | Cc1c(NC(=O)NCCO)cccc1OC1CCCC1 | -2.25%
28 | CCOCCC(=O)N(CCC#N)c1ccc(C)c(C)c1 | 4.06%
29 | CCCN(CC(F)(F)F)S(=O)(=O)c1cc(C(N)=O)n(C)c1 | -4.15%
30 | Cc1ccc(S(=O)(=O)N2CCOCC2C#N)cc1Br (stereo not given) | 6.08%
31 | CNC(=O)C1CCCN1C(=O)NCCCc1cccc(F)c1 (stereo not given) | 2.75%
32 | CC(C)(C)c1nccc(N2CCCCC2CCNS(C)(=O)=O)n1 (stereo not given) | 8.83%
33 | CC(CNC(=O)c1nnn(-c2ccccc2)c1C(F)(F)F)N(C)C (stereo not given) | 2.19%
34 | CCn1nc(C)cc1C(=O)OCCNC(=O)c1ccccc1 | 1.44%
35 | O=C(NCC1(O)CCSCC1)c1ccoc1 | -6.61%
36 | CCCNC(=O)CCNc1cncc(-n2nc(C)cc2C)n1 | 5.3%
37 | Cc1ccc(F)cc1C(=O)N1CCN(S(C)(=O)=O)[C@@H](C)C1 | -2.53%
38 | Cc1occc1CNC(=O)C1CCN(C(=O)OC(C)(C)C)C1 (stereo not given) | 3.67%
39 | COCCN1CCCN(C(=O)c2scnc2C)CC1 | 5.27%
40 | Cc1ccc(CNCC2CCN(CCO)CC2)cc1 | -6.14%
41 | Cc1nccn1-c1cc(CNC(=O)COCC2CC2)ccn1 | 2.37%
42 | Cc1cc(C(=O)NC2CCN(CC(N)=O)CC2)nn1C(C)(C)C | -5.22%
43 | Brc1csc(CNCc2nnc3n2CCC3)c1 | 5.63%
44 | Cc1ccc(C(C)(O)CNC(=O)c2scnc2C)o1 (stereo not given) | -1.42%

Row | Structure (SMILES) | cytotoxicity at 10 µM
45 | COCc1ccccc1CNC(=O)CNc1ccccc1C(C)=O | 3.49%
46 | COCCOc1ccc(NCc2cccc3cn[nH]c23)cn1 | 5.04%
47 | CCC1CN(c2ncnc3nc[nH]c23)CCO1 (stereo not given) | 19.5%
48 | O=S(=O)(c1cccnc1)N1CCC(OCCCc2ccccc2)C1 (stereo not given) | 9.31%
49 | CSCC(=O)NC1CCN(C(C)c2ccccc2)CC1 (stereo not given) | 3.63%
50 | CC(CO)(NCc1noc(Cc2ccccc2)n1)C1CCCCC1 (stereo not given) | -17.2%
51 | Nc1cc2c(nn1)CCN(C(=O)c1ccc(Oc3cccnc3)cc1)C2 | 6.27%
52 | Cc1[nH]ncc1CCCNC(=O)N1CCOC(C)C1 (stereo not given) | 3.14%
53 | O=C(NCc1cccnc1N1CCCCC1)c1ccc2c(c1)OCO2 | -3.76%
54 | Cc1cc(NS(=O)(=O)c2cnc3onc(C)c3c2)no1 | 4.43%
55 | CC(C)(CNC(=O)OC(C)(C)C)NC(=O)C1CC(=O)N(C2CC2)C1 (stereo not given) | 14.3%
56 | Cc1cnc(NC(=O)N2CCCC2)s1 | -13.6%
57 | Cn1nc2c(cc1=O)CN(CC(=O)Nc1ccc(Cl)cn1)CC2 | 0.874%
58 | O=C(CN(Cc1ccccc1)CC1CCOCC1)Nc1nccs1 | -13.5%
59 | CCOc1ncccc1NC(=O)c1cc(C)c(C)s1 | -2.96%
60 | O=C1NCCO[C@H]2CN(C(=O)Cc3ccco3)CC[C@@H]12 | -105%
61 | O=C(c1ccnnc1)N1C[C@H](OCC2CC2)[C@H]2COC[C@H]21 | 0.0658%
62 | COCC1CC2(CCN(Cc3ccccn3)CC2)CN1C(C)C (stereo not given) | -7.16%
63 | CC(=O)Nc1nc(C)c(S(=O)(=O)NCCc2ccccn2)s1 | -5%
64 | COc1ccc2c(c1)CC(C(=O)N(C)CCCc1cnn(C)c1)CO2 (stereo not given) | -7.55%
65 | C=C(C)COc1ccccc1C(=O)NCc1nc(C)cc(=O)[nH]1 | -3.7%
66 | CCOc1ccc2[nH]c(=O)c(CN3CCC(N4CCCC4)CC3)cc2c1 | -7.83%

Row | Structure (SMILES) | cytotoxicity at 10 µM
67 | CC1(Cc2ccc3c(c2)OCO3)CCCN(S(=O)(=O)N2CCCC2)C1 (stereo not given) | -0.788%
68 | COc1ccccc1OC1CN(C(=O)CN(C)Cc2ccncc2)C1 | -3.09%
69 | O=C(CCN1CCOC(C(F)(F)F)C1)NCc1ccc(Cl)cc1 (stereo not given) | -9.93%
70 | CN1CCC(O)(CNC(=O)c2cc(COc3cccc(F)c3)[nH]n2)CC1 | 2.91%
71 | COc1nc2ccccc2cc1C1CC(=O)Nc2n[nH]c(C3CCC3)c21 (stereo not given) | -13.5%
72 | CN(C)S(=O)(=O)NCc1nc(-c2cccc(F)c2)c(-c2ccccn2)[nH]1 | -7.76%
73 | O=C1O[C@@H]2CN(c3ccc(Cl)cn3)C[C@@H]2N1CCc1ccc(F)cc1 | -2.77%
74 | O=C(NCc1cc2n(n1)CCCNC2)C1(c2ccccc2)CCCCC1 | -10.6%
75 | FC(F)(F)c1ccnc(N2CCCN(Cc3ccccn3)CC2)n1 | -3.5%
76 | O=S(=O)(NCc1ccccc1)N(Cc1ccccn1)CC1CCCO1 (stereo not given) | 1.62%
77 | Cc1nn2c(NCC(=O)NC3CC3)cc(-c3ccccc3)nc2c1C | -5.1%
78 | CC(=O)Nc1ccc(C(=O)Nc2cnc3n2CCCC3)cc1C | 0.271%
79 | Cc1ccc(OCC(C)NS(C)(=O)=O)cc1 (stereo not given) | 14.8%
80 | Cc1ccccc1N1CCCN(C(=O)c2cn(C)c3ccccc23)CC1 | -11.2%
81 | Cc1cncc(C(=O)N2CCC(Cn3cc(-c4ccsc4)nn3)CC2)c1 | -6.69%
82 | CCCc1nc(C)cc(N2CCC3(CCC(=O)N(CC4CC4)C3)CC2)n1 | 14.9%
83 | COc1cc(C(=O)N2CCCC2c2noc(C(C)C)n2)on1 (stereo not given) | -12.4%
84 | c1cc(COc2ccc(CNC3CCc4ncnn4C3)cc2)ccn1 (stereo not given) | -0.279%
85 | CCn1ccnc1CN1CCN(CCC(=O)NC2CCCCC2)CC1 | -12.3%
86 | CN(C)c1cc(CNC(=O)Nc2nncs2)ccn1 | -20.5%
87 | Cc1nc(C)n(CC2CCCN(CCC(=O)N3CCOCC3)C2)n1 (stereo not given) | -6.7%
88 | CC(C)C(=O)NCc1ccc(-n2cncn2)nc1 | 0.239%

Row | Structure (SMILES) | cytotoxicity at 10 µM
89 | CNS(=O)(=O)c1ccc(C(=O)N2CCCC2c2ccccc2)o1 (stereo not given) | -7.67%
90 | CS(=O)(=O)c1ccc(CNC(=O)N2CCC(c3ccccc3)CC2)cc1 | -0.884%
91 | Cc1cnn(CC(C)NCc2ccc(-n3cccn3)cc2)c1 (stereo not given) | 1.44%
92 | Cc1ccc(C(=O)NC2CCN(C(=O)Nc3ccccn3)CC2)o1 | 4.86%
93 | CCc1ccc(C(=O)N2CCCC(c3noc(CC)n3)C2)o1 (stereo not given) | -3.97%
94 | Cc1nc(-c2ccc(F)c(F)c2)cc(C2CCNCC2)n1 | 2.04%
95 | Cc1ccc2c(n1)N(CCn1cccn1)CCN(C(=O)CC1CC1)C2 | -5.58%
96 | Cc1noc(C)c1CN1C[C@H](OCC2CC2)[C@H]2OCCC[C@H]21 | -14.9%
97 | CCOCC1CN(Cc2ccccn2)Cc2nn(CC3CC3)cc21 (stereo not given) | -0.966%
98 | Cc1cccc(S(=O)(=O)N2CC[C@H]3CO[C@H](CN(C)C)[C@H]3C2)c1 | -92.1%
99 | CN(C)C(=O)CO[C@@H]1CN(Cc2ccccc2F)[C@@H]2CCCO[C@@H]21 | -3.81%
100 | COCCN1C[C@@H]2CN(Cc3cccc(F)c3)CCC[C@]2(C(=O)O)C1 | 0.928%
101 | Cc1nnc([C@]23COC[C@H]2CN(S(=O)(=O)c2cccnc2)C3)o1 | -97.8%
102 | O=C(c1cccnc1)N1CCC2(CC1)COC(COc1ccccn1)C2 (stereo not given) | -0.735%
103 | COCCN1CCN(c2ccc(C)nn2)Cc2cccnc21 | -3.68%
104 | O=C(NC1CCCC1)[C@H]1C[C@H]2OCC[C@H]2N(Cc2ccoc2)C1 | -77.3%
105 | O=C(c1ccc(F)cc1)N1CCN2C[C@H](OCc3ccccn3)C[C@H]2C1 | 2.8%
106 | CS(=O)(=O)NC[C@@H]1OC[C@H]2CN(C(=O)c3ccccn3)CC[C@H]21 | -7.47%
107 | O=C(CC1CC1)N[C@@H]1CN(Cc2ccco2)C[C@@H]2CCCO[C@@H]21 | -1.63%
108 | c1csc(CN2CCCn3cnc(COCC4CC4)c3C2)c1 | -74.6%
109 | CCc1nc(C)cc(N2CCN(C(=O)[C@@H]3C[C@H]4C=C[C@@H]3C4)CC2)n1 | 5.68%
110 | Cc1ccc(C(=O)N2[C@@H]3CC[C@H]2CC(=O)N(C)C3)c(=O)[nH]1 | 4.23%
